Data as given in ChEMBL document CHEMBL3124905, “Isothiocoumarin-3-carboxylic acid derivatives: synthesis, anticancer and antitrypanosomal activity evaluation” (Eur J Med Chem, 2014).
Each block holds one molecule with its values, some of them ahead of it. The source made the active and inactive calls. The calls are words filed in the database; no cut-off is given here.

What was measured:
RXF 393 = assay: Growth inhibition of human RXF393 cells after 48 hrs by SRB assay; type: functional
Procedure, shortened: (§1)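 NCI five-dose assay against the ~60-cell-line panel (nine cancer types). Tenfold dilutions from 10−4 to 10−8 M were used with continuous 48-h exposure and SRB absorbance readout. Percent growth was computed from time-zero, control and treated absorbances. GI50 is the concentration giving 50% lower net protein increase than controls. Values not reached are reported as beyond the tested range.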

OVCAR-5 = assay: Growth inhibition of human OVCAR5 cells after 48 hrs by SRB assay; type: functional; procedure, shortened: as §1
SNB-75 = assay: Growth inhibition of human SNB75 cells after 48 hrs by SRB assay; type: functional; procedure, shortened: as §1
SK-MEL-5 = assay: Growth inhibition of human SK-MEL-5 cells after 48 hrs by SRB assay; type: functional; procedure, shortened: as §1
CCRF-CEM = assay: Growth inhibition of human CCRF-CEM cells after 48 hrs by SRB assay; type: functional; procedure, shortened: as §1
SF-539 = assay: Growth inhibition of human SF539 cells after 48 hrs by SRB assay; type: functional; procedure, shortened: as §1
HCC 2998 = assay: Growth inhibition of human HCC2998 cells after 48 hrs by SRB assay; type: functional; procedure, shortened: as §1
CAKI-1 = assay: Growth inhibition of human CAKI-1 cells after 48 hrs by SRB assay; type: functional; procedure, shortened: as §1
KM12 = assay: Growth inhibition of human KM12 cells after 48 hrs by SRB assay; type: functional; procedure, shortened: as §1
NCI-H322M = assay: Growth inhibition of human NCI-H322M cells after 48 hrs by SRB assay; type: functional; procedure, shortened: as §1
NCI-H23 = assay: Growth inhibition of human NCI-H23 cells after 48 hrs by SRB assay; type: functional; procedure, shortened: as §1
OVCAR-8 = assay: Growth inhibition of human OVCAR8 cells after 48 hrs by SRB assay; type: functional; procedure, shortened: as §1
MCF7 = assay: Anticancer activity against human MCF7 cells assessed as cell growth at 100 uM after 48 hrs by SRB assay; type: functional; conditions: MCF7, 48 h, read-out: Activity
Procedure, shortened: (§2)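 NCI one-dose primary screen on a three-line panel (breast MCF7, lung NCI-H460, CNS SF-268). Cells were inoculated and preincubated 24–48 h, then exposed to a single concentration of 10−4 M for 48 h. The endpoint was sulforhodamine B protein staining, and results are expressed as percent growth relative to untreated control cells. Negative values denote cytotoxicity.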

Hs-578T = assay: Growth inhibition of human Hs 578T cells after 48 hrs by SRB assay; type: functional; procedure, shortened: as §1
786-0 [1] = assay: Growth inhibition of human 786-O cells after 48 hrs by SRB assay; type: functional; procedure, shortened: as §1
786-0 [2] = assay: Growth inhibition of human 786-0 cells after 48 hrs by SRB assay; type: functional; procedure, shortened: as §1
HOP-62 = assay: Growth inhibition of human HOP62 cells after 48 hrs by SRB assay; type: functional; procedure, shortened: as §1
M14 = assay: Growth inhibition of human M14 cells after 48 hrs by SRB assay; type: functional; procedure, shortened: as §1
SF-268 = assay: Anticancer activity against human SF268 cells assessed as cell growth at 100 uM after 48 hrs by SRB assay; type: functional; conditions: SF-268, 48 h, read-out: Activity; procedure, shortened: as §2
EKVX = assay: Growth inhibition of human EKVX cells after 48 hrs by SRB assay; type: functional; procedure, shortened: as §1
NCI-H522 = assay: Growth inhibition of human NCI-H522 cells after 48 hrs by SRB assay; type: functional; procedure, shortened: as §1
HOP69 = assay: Growth inhibition of human […] cells after 48 hrs by SRB assay; type: functional; procedure, shortened: as §1
UO-31 = assay: Growth inhibition of human UO31 cells after 48 hrs by SRB assay; type: functional
Procedure, shortened: (§3)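 NCI ~60-cell-line five-dose screen. Cells were preincubated 24-48 h, then given compound at 10-fold dilutions from 10^-4 to 10^-8 M with 48 h continuous exposure. SRB protein stain was read by absorbance at time zero, in untreated control and with drug. GI50 was derived from [(Ti-Tz)/(C-Tz)]x100=50, TGI from Ti=Tz, and LC50 from [(Ti-Tz)/Tz]x100=-50.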

HCT-116 = assay: Growth inhibition of human HCT116 cells after 48 hrs by SRB assay; type: functional; procedure, shortened: as §1
TK-10 = assay: Growth inhibition of human TK10 cells after 48 hrs by SRB assay; type: functional; procedure, shortened: as §3
BT-549 = assay: Growth inhibition of human BT549 cells after 48 hrs by SRB assay; type: functional; procedure, shortened: as §1
MDA-MB-231 = assay: Growth inhibition of human MDA-MB-231/ATCC cells after 48 hrs by SRB assay; type: functional; procedure, shortened: as §1
MDA-MB-435 = assay: Growth inhibition of human MDA-MB-435 cells after 48 hrs by SRB assay; type: functional; procedure, shortened: as §1
NCI-H460 [3] = assay: Growth inhibition of human NCI-H460 cells after 48 hrs by SRB assay; type: functional; procedure, shortened: as §1
PC-3 = assay: Growth inhibition of human PC3 cells after 48 hrs by SRB assay; type: functional; procedure, shortened: as §1
NCI/ADR-RES = assay: Growth inhibition of human NCI/ADR-RES cells after 48 hrs by SRB assay; type: functional; procedure, shortened: as §1
UACC-257 = assay: Growth inhibition of human UACC257 cells after 48 hrs by SRB assay; type: functional; procedure, shortened: as §3
Malme-3M = assay: Growth inhibition of human MALME-3M cells after 48 hrs by SRB assay; type: functional; procedure, shortened: as §1
HOP-92 = assay: Growth inhibition of human HOP92 cells after 48 hrs by SRB assay; type: functional; procedure, shortened: as §1
SNB- = assay: Growth inhibition of human SNB cells after 48 hrs by SRB assay; type: functional; procedure, shortened: as §1
OVCAR-4 = assay: Growth inhibition of human OVCAR4 cells after 48 hrs by SRB assay; type: functional; procedure, shortened: as §1
OVCAR-3 = assay: Growth inhibition of human OVCAR3 cells after 48 hrs by SRB assay; type: functional; procedure, shortened: as §1
SF-295 = assay: Growth inhibition of human SF295 cells after 48 hrs by SRB assay; type: functional; procedure, shortened: as §1
NCI-H460 [4] = assay: Anticancer activity against human NCI-H460 cells assessed as cell growth at 100 uM after 48 hrs by SRB assay; type: functional; conditions: NCI-H460, 48 h, read-out: Activity; procedure, shortened: as §2
U-251 = assay: Growth inhibition of human U251 cells after 48 hrs by SRB assay; type: functional; procedure, shortened: as §3
UACC-62 = assay: Growth inhibition of human UACC62 cells after 48 hrs by SRB assay; type: functional; procedure, shortened: as §3
MOLT-4 = assay: Growth inhibition of human MOLT4 cells after 48 hrs by SRB assay; type: functional; procedure, shortened: as §1
SR = assay: Growth inhibition of human SR cells after 48 hrs by SRB assay; type: functional; procedure, shortened: as §3
RPMI18226 = assay: Growth inhibition of human […] cells after 48 hrs by SRB assay; type: functional; procedure, shortened: as §1
A549 = assay: Growth inhibition of human A549/ATCC cells after 48 hrs by SRB assay; type: functional; procedure, shortened: as §1
LOX IMVI = assay: Growth inhibition of human LOXIMVI cells after 48 hrs by SRB assay; type: functional; procedure, shortened: as §1
ACHN = assay: Growth inhibition of human ACHN cells after 48 hrs by SRB assay; type: functional; procedure, shortened: as §1
[5] = tested on: Trypanosoma brucei brucei; assay: Antitrypanosomal activity against bloodstream form of Trypanosoma brucei brucei strain 90-13 assessed as inhibition of parasite growth at 1 ug/ml after 72 hrs by resazurin reduction test; type: functional; conditions: strain 90-13, 72 h
Procedure, shortened: (§4)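 Trypanosoma brucei brucei 90-13 bloodstream forms, grown in HMI9 with 10% FCS at 37 °C under 5% CO2. Log-phase parasites were seeded at 10^5 cells/mL with or without inhibitor, with stocks prepared in DMSO. After 72 h, resazurin was added and fluorescence was read at 530/590 nm after a further 4 h. Percent growth inhibition was calculated versus drug-free parasites, with DMSO as control.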

[6] = tested on: Trypanosoma brucei brucei; assay: Antitrypanosomal activity against bloodstream form of Trypanosoma brucei brucei strain 90-13 assessed as inhibition of parasite growth at 10 ug/ml after 72 hrs by resazurin reduction test; type: functional; conditions: strain 90-13, 72 h; procedure, shortened: as §4
[7] = Acute toxicity in ip dosed white mouse; type: organism-based; conditions: in vivo
Procedure, shortened: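 White male mice, 23-25 g, dosed intraperitoneally with compound dissolved in 0.9% NaCl saline plus 1-2 drops Polysorbate 80 (Tween-80). Solutions prepared immediately before use. Doses ranged 100-1000 mg/kg, testing 4 or 5 doses with 6 animals per dose. LD50 derived by the Litchfield-Wilcoxon method.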

pGI50 (OVCAR-5): inactive | pGI50 (SK-MEL-5): inactive | pGI50 (CCRF-CEM): inactive | pGI50 (HCC 2998): inactive | pGI50 (NCI-H322M): inactive | pGI50 (NCI-H23): inactive | pGI50 (OVCAR-8): inactive | pGI50 (786-0 [1]): inactive | pGI50 (786-0 [2]): inactive | pGI50 (NCI-H522): inactive | pGI50 (HCT-116): inactive | pGI50 (BT-549): inactive | pGI50 (MDA-MB-231): inactive | pGI50 (MDA-MB-435): inactive | pGI50 (NCI-H460 [3]): inactive | pGI50 (PC-3): inactive | pGI50 (OVCAR-4): inactive | pGI50 (OVCAR-3): inactive | pGI50 (U-251): inactive | pGI50 (MOLT-4): inactive | pGI50 (A549): inactive | pGI50 (ACHN): inactive
SMILES: COc1ccc2cc(C(=O)Nc3nccs3)sc(=O)c2c1OC
pGI50 (RXF 393): inactive | pTGI (RXF 393): inactive | pTGI (OVCAR-5): inactive | pGI50 (SNB-75): inactive | pTGI (SNB-75): inactive | pTGI (SK-MEL-5): inactive | pTGI (CCRF-CEM): inactive | pGI50 (SF-539): inactive | pTGI (SF-539): inactive | pTGI (HCC 2998): inactive | pGI50 (CAKI-1): inactive | pTGI (CAKI-1): inactive | pGI50 (KM12): inactive | pTGI (KM12): inactive | pTGI (NCI-H322M): inactive | pTGI (NCI-H23): inactive | pTGI (OVCAR-8): inactive | growth at 100 µM (MCF7): 95% | pGI50 (Hs-578T): inactive | pTGI (Hs-578T): inactive | pTGI (786-0 [1]): inactive | pTGI (786-0 [2]): inactive | pGI50 (HOP-62): inactive | pTGI (HOP-62): inactive | pGI50 (M14): inactive | pTGI (M14): inactive | growth at 100 µM (SF-268): 98% | pGI50 (EKVX): inactive | pTGI (EKVX): inactive | pTGI (NCI-H522): inactive | pGI50 (HOP69): inactive | pTGI (HOP69): inactive | pGI50 (UO-31): inactive | pTGI (UO-31): inactive | pTGI (HCT-116): inactive | pGI50 (TK-10): inactive | pTGI (TK-10): inactive | pTGI (BT-549): inactive | pTGI (MDA-MB-231): inactive | pTGI (MDA-MB-435): inactive | pTGI (NCI-H460 [3]): inactive | pTGI (PC-3): inactive | pGI50 (NCI/ADR-RES): inactive | pTGI (NCI/ADR-RES): inactive | pGI50 (UACC-257): inactive | pTGI (UACC-257): inactive | pGI50 (Malme-3M): inactive | pTGI (Malme-3M): inactive | pGI50 (HOP-92): inactive | pTGI (HOP-92): inactive | pGI50 (SNB-): inactive | pTGI (SNB-): inactive | pTGI (OVCAR-4): inactive | pTGI (OVCAR-3): inactive | pGI50 (SF-295): inactive | pTGI (SF-295): inactive | growth at 100 µM (NCI-H460 [4]): 94% | pTGI (U-251): inactive | pGI50 (UACC-62): inactive | pTGI (UACC-62): inactive | pTGI (MOLT-4): inactive | pGI50 (SR): inactive | pTGI (SR): inactive | pGI50 (RPMI18226): inactive | pTGI (RPMI18226): inactive | pTGI (A549): inactive | pGI50 (LOX IMVI): inactive | pTGI (LOX IMVI): inactive | pTGI (ACHN): inactive

SMILES: O=C(Nc1cccc2ccccc12)c1cc2ccccc2c(=O)s1
inhibition at 1 µg/mL [5]: 60.8% | inhibition at 10 µg/mL [6]: > 50% | LD50 [7]: 410 mg/kg
